We go through two compounds from paper PMC7152711 (EBioMedicine, 2020).

Structures are written as SMILES. Like-named read-outs stand apart in the source and are kept apart here. Where only a bound is given, the exact number is not on record here.

Data set [1] is described as follows: Tolerability, body weight and blood parameters, oral study. In kind it is in vivo, mice. The essentials:
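In the oral study, infected BALB/c mice (n = 10 per group) were gavaged daily for 30 days with test compound in water, albendazole in 0.5% carboxymethyl cellulose, or water alone. Mice were monitored for morbidity signs and behaviour. Two weeks after treatment, plasma was collected, and body, liver, kidney and thymus weights were recorded.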

The subject of data set [2] is E. granulosus ss cysts. The data set can be described thus: In vivo efficacy, oral administration, secondarily infected mice. Details: species or system Echinococcus granulosus sensu stricto. The gist of the method:
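Microcyst-infected female BALB/c mice (3 months post-infection), 10 per group, were gavaged once daily for 30 days with 0.2 ml. Test compound 57 mg/kg was given in deionised water, albendazole 50 mg/kg in 0.5% carboxymethyl cellulose, and controls received deionised water. Necropsy 2 weeks post-treatment. Cysts were weighed and scored alive or dead by morphological type. One-way ANOVA or Kruskal-Wallis test.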

The subject of data set [3] is E. granulosus ss cysts. Nature of the data set: Transmission electron microscopy of cysts from treated mice. In kind it is in vivo, Echinococcus granulosus sensu stricto. The essentials:
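Cysts came from infected BALB/c mice given test compound at 57 mg/kg, either i.p. once daily for 3 days or by gavage daily for 30 days, and from albendazole-treated (50 mg/kg p.o.) and untreated mice. Cyst ultrastructure was examined by transmission electron microscopy, covering the laminated layer, tegument, germinal layer and microtriches.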

For data set [4], the system named is E. granulosus ss protoscoleces (PSCs). The data set can be described thus: E. granulosus ss PSC killing assay. The format is cell-based, Echinococcus granulosus sensu stricto. Particulars: Echinococcus granulosus, 24 h, read-out: LC50 (protoscolicidal activity). The gist of the method: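 Protoscoleces were aspirated from cysts in naturally infected sheep livers and cultured by a prior method. Wells held 200 PSCs; test compound from a 10× aqueous stock, final 34–114 μM; medium-only control. Incubation was 24 h at 37 °C, 5% CO2. Viability: 0.1% methylene blue for 5 min, with blue PSCs scored dead under an inverted microscope. Triplicate; LC50 by nonlinear regression.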

The test system of another data set is cystic echinococcosis. The conditions noted are these: clinical study ref 5; cited from earlier work.
Another data set deals with CYP2C19 (Homo sapiens, UniProt P33261). The data set can be described thus: CYP450 inhibition assay, human liver microsomes. In kind it is in vitro ADME. For orientation: Liver microsomes are a subcellular fraction often used to study metabolism.
Sequence of CYP2C19 (P33261 whole entry): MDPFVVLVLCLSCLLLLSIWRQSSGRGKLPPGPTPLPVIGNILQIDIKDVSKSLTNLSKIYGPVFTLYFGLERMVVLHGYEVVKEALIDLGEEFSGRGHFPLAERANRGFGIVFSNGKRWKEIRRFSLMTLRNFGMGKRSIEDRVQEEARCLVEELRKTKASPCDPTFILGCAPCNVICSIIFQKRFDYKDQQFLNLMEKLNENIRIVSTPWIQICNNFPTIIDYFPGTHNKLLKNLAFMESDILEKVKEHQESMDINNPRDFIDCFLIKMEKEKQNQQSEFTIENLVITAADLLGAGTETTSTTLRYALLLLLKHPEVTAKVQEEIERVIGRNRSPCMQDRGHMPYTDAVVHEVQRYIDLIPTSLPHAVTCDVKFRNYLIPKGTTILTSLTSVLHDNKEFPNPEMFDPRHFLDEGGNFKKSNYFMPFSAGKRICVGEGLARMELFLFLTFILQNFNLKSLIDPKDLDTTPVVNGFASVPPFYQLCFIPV
Data set [5] concerns Salmonella typhimurium strains. The conditions noted are these: cited from earlier work.
Data set [6] is described as follows: In vivo pharmacokinetics and tissue distribution. Details: species or system mice. Particulars: for Kp: male, ICR, mouse, intraperitoneal, 57 mg/kg. The essentials: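 Male ICR mice (20–22 g, 3 per time point) received a single 57 mg/kg i.p. dose. Plasma was precipitated with acetonitrile containing internal standards and centrifuged at 2600 g for 10 min at 4 °C. Liver and lung were homogenised in 4 volumes of 100 mM phosphate buffer, pH 7.4, and processed alike. Samples taken 0.25–48 h were measured by LC-MS/MS and analysed non-compartmentally.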

Another data set relates to caspase-3. The data set can be described thus: Caspase-3 activity assay in PSCs. The conditions noted are these: 100 µM 24 h, vs vehicle controls. In kind it is cell-based, E. granulosus.
For data set [7], the system named is E. granulosus ss cysts. Nature of the data set: In vivo efficacy, intraperitoneal administration, secondarily infected mice. Details: species or system Echinococcus granulosus sensu stricto. The gist of the method: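 Female BALB/c mice, 6–8 weeks, were infected intraperitoneally with microcysts and randomised at 3 months. Test compound in saline at 14, 28 or 57 mg/kg (n = 10 each), 1.0 ml i.p. once daily for 3 days; saline controls n = 12. Necropsy 2 weeks post-treatment. Cysts were weighed, and viability was scored by morphology: type 1 alive, types 2–3 dead. Kruskal-Wallis test.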

For data set [8] the following is noted: dogs, oral 24 mg/kg/day for 30 days ref 20; cited from earlier work.
The target in a further data set is CYP3A4 (Homo sapiens, UniProt P08684). The data set can be described thus: CYP450 inhibition assay, human liver microsomes. In kind it is in vitro ADME.
Sequence of CYP3A4 (P08684 whole entry): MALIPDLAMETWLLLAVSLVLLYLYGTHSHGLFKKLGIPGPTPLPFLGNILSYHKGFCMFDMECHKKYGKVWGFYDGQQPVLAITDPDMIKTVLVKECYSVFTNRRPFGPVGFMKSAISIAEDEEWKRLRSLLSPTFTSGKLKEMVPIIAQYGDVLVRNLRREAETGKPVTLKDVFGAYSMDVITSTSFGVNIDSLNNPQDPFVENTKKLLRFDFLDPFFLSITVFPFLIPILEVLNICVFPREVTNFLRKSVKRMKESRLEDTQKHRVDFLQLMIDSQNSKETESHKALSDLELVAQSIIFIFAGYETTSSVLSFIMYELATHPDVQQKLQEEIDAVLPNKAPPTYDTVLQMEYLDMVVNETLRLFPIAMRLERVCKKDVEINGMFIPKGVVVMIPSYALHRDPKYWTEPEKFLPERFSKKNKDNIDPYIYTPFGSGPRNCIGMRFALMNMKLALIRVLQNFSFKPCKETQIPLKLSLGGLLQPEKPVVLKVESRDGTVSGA
In data set [9] the test system is E. granulosus ss cysts. Nature of the data set: Microinjection treatment of cysts. The format is in vivo, Echinococcus granulosus sensu stricto.
For data set [10] the following is noted: rat, 28 days oral treatment ref 16; cited from earlier work.
Data set [11] addresses T1, E. granulosus ss topoisomerase I (Egtopo I) (Echinococcus granulosus, UniProt W6UT38).
T1 sequence (W6UT38 1-621): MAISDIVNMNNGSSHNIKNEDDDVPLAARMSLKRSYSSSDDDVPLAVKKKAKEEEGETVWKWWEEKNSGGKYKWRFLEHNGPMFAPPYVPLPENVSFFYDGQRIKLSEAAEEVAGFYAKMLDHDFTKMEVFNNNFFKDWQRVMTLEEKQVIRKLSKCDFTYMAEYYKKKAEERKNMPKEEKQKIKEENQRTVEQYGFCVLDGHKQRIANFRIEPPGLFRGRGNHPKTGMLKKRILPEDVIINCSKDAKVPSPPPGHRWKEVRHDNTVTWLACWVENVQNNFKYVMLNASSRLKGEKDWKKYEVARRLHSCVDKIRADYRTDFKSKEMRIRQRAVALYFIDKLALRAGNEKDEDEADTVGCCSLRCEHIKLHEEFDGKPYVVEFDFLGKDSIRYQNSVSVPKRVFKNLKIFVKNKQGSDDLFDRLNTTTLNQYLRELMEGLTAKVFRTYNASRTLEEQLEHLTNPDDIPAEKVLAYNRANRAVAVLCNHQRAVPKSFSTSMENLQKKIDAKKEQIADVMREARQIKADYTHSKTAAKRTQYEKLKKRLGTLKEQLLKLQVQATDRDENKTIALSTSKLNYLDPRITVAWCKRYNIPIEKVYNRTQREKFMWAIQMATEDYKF
Nature of the data set: Egtopo I-mediated DNA relaxation assay. In kind it is biochemical, Echinococcus granulosus sensu stricto. The conditions noted are these: read-out: IC50 Egtopo I activity; relaxation of supercoiled pBR322, 30 min 37 °C. The gist of the method: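 Kit-based relaxation assay with pBR322 (200 ng), Egtopo I (300 ng) and 0.1% BSA. Test compound at final 50, 100, 150, 200, 300, 400, 500 and 600 μM in assay buffer, 30 min at 37 °C. Stopped with 10% SDS plus loading buffer, run on 1% agarose and stained with ethidium bromide (5 μg/ml). IC50 from a nonlinear regression fit, n = 3.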

Data set [12] has as its system E. granulosus ss PSCs. The data set can be described thus: DNA fragmentation assay in PSCs. The conditions noted are these: 50 μM, 24 h. In kind it is cell-based.
The subject of a further data set is bone marrow. The conditions noted are these: mice, bone marrow ref 38, 39; cited from earlier work.
Data set [13] is described as follows: Tolerability, organ weights and blood parameters, intraperitoneal study. In kind it is in vivo, mice. The essentials: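 Microcyst-infected female BALB/c mice were dosed i.p. once daily for 3 days with test compound in saline (14, 28, 57 mg/kg; n = 10) or saline (n = 12). During treatment they were watched for emaciation, hunched back, ruffled coat, appetite and behaviour changes. Two weeks post-treatment, plasma was taken for haematology and biochemistry, and liver, kidneys, thymus and body were weighed.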

For data set [14] the following is noted: dog, 28 days oral treatment ref 16; cited from earlier work.
In data set [15] the test system is E. granulosus ss PSCs. The data set can be described thus: TUNEL assay in PSCs. The conditions noted are these: 100 µM, 24 h. The format is cell-based.
Another data set addresses T2, CYP1A2 (Homo sapiens, UniProt P05177).
T2 sequence (P05177 1-516): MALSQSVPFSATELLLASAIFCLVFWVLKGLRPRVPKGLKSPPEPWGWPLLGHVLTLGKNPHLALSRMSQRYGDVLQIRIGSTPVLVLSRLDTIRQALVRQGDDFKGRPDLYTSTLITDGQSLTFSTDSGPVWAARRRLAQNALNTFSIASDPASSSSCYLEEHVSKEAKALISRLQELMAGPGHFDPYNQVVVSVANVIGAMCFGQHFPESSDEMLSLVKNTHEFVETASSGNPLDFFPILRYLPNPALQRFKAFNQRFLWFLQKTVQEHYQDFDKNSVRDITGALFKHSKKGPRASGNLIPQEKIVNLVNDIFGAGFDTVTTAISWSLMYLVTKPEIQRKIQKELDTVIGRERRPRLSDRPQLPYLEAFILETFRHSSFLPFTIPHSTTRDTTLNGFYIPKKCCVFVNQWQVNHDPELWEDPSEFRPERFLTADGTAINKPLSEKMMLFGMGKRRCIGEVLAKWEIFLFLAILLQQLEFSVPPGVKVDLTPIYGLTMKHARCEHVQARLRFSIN
The data set can be described thus: CYP450 inhibition assay, human liver microsomes. The format is in vitro ADME.

Data set [16] is described as follows: 28 days oral treatment NOAEL in the dog. Particulars: in vivo, 5 mg/kg/day.
A further data set addresses CYP2C9 (Homo sapiens, UniProt P11712). Nature of the data set: CYP450 inhibition assay, human liver microsomes. In kind it is in vitro ADME.
A further data set concerns the target CYP2D6 (Homo sapiens, UniProt P10635). Nature of the data set: CYP450 inhibition assay, human liver microsomes. The format is in vitro ADME.
Data set [17] is described as follows: 28 days oral treatment NOAEL in the rat. The conditions noted are these: in vivo, 23 mg/kg/day.
Where [18] appears, read: 0 to 48 h, single 57 mg/kg i.p.

Sequence of CYP2D6 (P10635 whole entry): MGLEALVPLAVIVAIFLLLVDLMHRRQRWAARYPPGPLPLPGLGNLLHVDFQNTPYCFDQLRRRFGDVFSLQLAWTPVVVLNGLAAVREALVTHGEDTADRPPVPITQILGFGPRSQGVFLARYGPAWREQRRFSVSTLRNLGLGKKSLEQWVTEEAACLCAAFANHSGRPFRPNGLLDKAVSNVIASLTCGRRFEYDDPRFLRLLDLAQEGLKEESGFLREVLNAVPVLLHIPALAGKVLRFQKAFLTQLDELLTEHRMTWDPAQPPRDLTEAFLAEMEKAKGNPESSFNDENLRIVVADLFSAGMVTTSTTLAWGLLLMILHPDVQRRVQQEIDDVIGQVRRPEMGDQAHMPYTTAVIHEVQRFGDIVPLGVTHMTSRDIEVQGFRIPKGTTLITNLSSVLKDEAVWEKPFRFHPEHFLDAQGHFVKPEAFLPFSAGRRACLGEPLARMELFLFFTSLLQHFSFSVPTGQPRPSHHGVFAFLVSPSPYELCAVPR
Sequence of CYP2C9 (P11712 whole entry): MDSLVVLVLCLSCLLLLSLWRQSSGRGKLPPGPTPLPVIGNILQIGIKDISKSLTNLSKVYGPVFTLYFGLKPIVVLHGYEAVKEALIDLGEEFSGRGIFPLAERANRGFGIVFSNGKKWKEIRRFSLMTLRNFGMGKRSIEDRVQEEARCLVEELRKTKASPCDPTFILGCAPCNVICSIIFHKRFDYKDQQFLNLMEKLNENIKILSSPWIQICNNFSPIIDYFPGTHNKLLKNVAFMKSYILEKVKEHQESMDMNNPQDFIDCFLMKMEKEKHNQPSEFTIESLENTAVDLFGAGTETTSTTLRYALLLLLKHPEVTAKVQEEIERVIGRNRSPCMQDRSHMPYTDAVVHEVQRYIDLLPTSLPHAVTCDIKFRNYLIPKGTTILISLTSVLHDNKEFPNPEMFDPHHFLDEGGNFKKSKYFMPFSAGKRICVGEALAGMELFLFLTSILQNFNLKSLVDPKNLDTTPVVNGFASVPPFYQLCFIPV

What is called LC50 is the concentration that kills 50% of the test population. With `CCCSc1ccc2nc(NC(=O)OC)[nH]c2c1` [ABZ, albendazole], in data set [1] (ABZ 50 mg/kg p.o. 30 days), the body weight entry is given as “minor loss of body weight”. In the data set with E. granulosus ss cysts [2] (ABZ 50 mg/kg p.o. q.d. 30 days), this compound came in with a cyst mortality rate of 22.2% and a cyst weight reduction of 48.1%. The “cyst ultrastructure (TEM)” value in the data set on E. granulosus ss cysts [3] (ABZ 50 mg/kg, p.o.) is on record as “did not exhibit obvious ultrastructural changes”. In addition, in data set [4], the LC50 turned out to be 79.2 ± 3.9 µM. The “CE cases that did not respond favorably to treatment” value with cystic echinococcosis is recorded as “approximately 40%”.

By IC50 is commonly meant the concentration at which inhibition is half-maximal. As a reminder, the Kp is tissue or fluid exposure divided by exposure in the circulation. One may read the NOAEL as the highest dose or exposure tested at which no adverse effect was seen. As to `COc1ccc2nc3cc(Cl)ccc3c(Nc3cc(CN4CCCC4)c(O)c(CN4CCCC4)c3)c2n1` [PND, pyronaridine], the IC50 is above 10 µM against CYP2C19; above 10 µM against CYP3A4; 209.7 ± 1.1 µM in data set [11]; above 10 µM against CYP1A2; above 10 µM at CYP2C9; 1.53 µM against CYP2D6. For the same compound, the Ames mutagenicity entry was “evidence of bacterial mutagenicity” in data set [5] (strain TA1537 ref 40); “did not induce mutations” in [5] (strains TA100, TA98, TA1535 and TA1538 ref 40). Moreover, the “average concentration in the liver” value in data set [6] (setting [18]) was found to be 435.7 µmol/kg. Moreover, the “average concentration in the lungs” value in [6] (setting [18]) stood at 122.5 µmol/kg. In [6] (setting [18]), this compound came in with an average plasma concentration of 1.5 µM. Besides, the partition ratio (Kp) was 290 in [6] (liver/plasma) and 81.7 in [6] (lungs/plasma). Further, the body weight entry in data set [1] (PND 57 mg/kg p.o. 30 days) is “minor loss of body weight”. For the same compound, in the data set with E. granulosus ss cysts [2] (PND 57 mg/kg p.o. q.d. 30 days), the “cysts killed (mortality rate)” value was found to be 90.7%. In addition, the “parasite wet weight reduction” value is 42.4% in the data set on E. granulosus ss cysts [2] (PND 57 mg/kg p.o. q.d. 30 days, vs vehicle control) and 52.3% in the data set with E. granulosus ss cysts [9] (200 μM microinjected, 30 days post-treatment, vs saline group). In addition, the “increase in caspase-3 activity” value with caspase-3 was determined as 20 fold. In the data set on E. granulosus ss cysts [3] (PND 57 mg/kg, both i.p. and p.o.), the “cyst ultrastructure (TEM)” value is listed as “devastating damage of the cyst tissues”. Moreover, in the data set with E. granulosus ss cysts [7] (57 mg/kg i.p. q.d. 3 days), the cyst mortality came to 100%. In addition, the “wet cyst weight reduction” value in the data set on E. granulosus ss cysts [7] (57 mg/kg i.p. q.d. 3 days, vs unmedicated mice) was 38.7%. Further, the growth of cysts result with E. granulosus ss cysts [7] (14, 28 and 57 mg/kg i.p. q.d. 3 days) was “successfully suppressed the growth of cysts”. Besides, the tolerability result in data set [8] is “well tolerated”. This compound registered a cyst counts in the data set on E. granulosus ss cysts [9] (200 μM microinjected, 35 cysts/mouse transferred, 30 days) of 6.4 ± 1.2. In addition, in the data set on E. granulosus ss cysts [9] (microinjection with PND), the “cysts killed after microinjection” value was “more than 90%”. In addition, the “no observed adverse effect level (NOAEL)” value in data set [10] is 23 mg/kg/day; in data set [14] it was 5 mg/kg/day. For the same compound, in the data set on E. granulosus ss PSCs [12], the “DNA ladder on agarose gel” value is given as “a clear pattern of DNA fragmentation (DNA ladder) was observed”. Also, the micronucleus frequency result in the data set with bone marrow was “no increase in micronucleus frequency in the bone marrow”. Moreover, the “behaviour and adverse effects” value in [13] (14, 28, 57 mg/kg i.p. q.d. 3 days) was “without obvious adverse effects”. Moreover, the liver weight entry in data set [13] (high-dosage group (57 mg/kg i.p.), vs control) is “a minor increase in liver weight”. In addition, the LC50 in [4] came out at 49 ± 0.2 µM. In addition, the “TUNEL staining (DNA fragmentation)” value in the data set with E. granulosus ss PSCs [15] was “abundant TdT dUTP nick-end labeling (TUNEL)-positive cells were observed”. The NOAEL at 28 days in data set [16] stood at 2.7 mg/kg/day; in data set [17] it was 3.7 mg/kg/day.
